Key:
RAW264.7 [1] = test: Antiinflammatory activity in mouse RAW264.7 cells assessed as inhibition of LPS-induced nitric oxide production after 24 hrs by Griess assay; assay type: functional, cell-based; conditions: RAW264.7, 24 h
Summary of the method: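 RAW264.7 cells were obtained from the Peking Union Medical College Cell Bank and stimulated with LPS. Nitric oxide production was measured in the presence of test compounds. Compounds were made as DMSO stocks, with final DMSO below 0.2%. IC50 values are given as mean ± SD of three independent experiments. A positive control was included.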

RAW264.7 [2] = test: Cytotoxicity against mouse RAW264.7 cells assessed as effect on cell viability up to 80 uM after 24 hrs by MTT assay; assay type: cell-based; conditions: raw264.7, 24 h
Summary of the method: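 Viability or proliferation of RAW264.7 cells was measured by MTT. Compounds were tested at up to 80 μM alongside LPS treatment for 24 h. They were made as DMSO stocks, with final DMSO below 0.2%. The assay was run to test whether lower NO reflected loss of cells.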

| Compound | IC50 (RAW264.7 [1]) [µM] | Activity (RAW264.7 [2]) |
| --- | --- | --- |
| O=c1cc(CCc2ccccc2)oc2c1[C@@H]1c3c(ccc4oc(CCc5ccccc5)cc(=O)c34)O[C@@H]([C@@H]1O)[C@H]2O | 11.5 | Non-Toxic |
| COc1ccc2oc(CCc3ccc(OC)c4c3[C@H]3c5c(oc(CCc6ccccc6)cc5=O)[C@H](O)[C@@H](O4)[C@@H]3O)cc(=O)c2c1 | 8.5 | Non-Toxic |
| O=c1cc(CCc2ccccc2)oc2c1[C@H]1c3ccc4c(=O)cc(CCc5ccccc5)oc4c3O[C@H]([C@H]1O)[C@@H]2O | 8.8 | Non-Toxic |
| COc1ccc(CCc2cc(=O)c3c(o2)[C@@H](O)[C@@H]2Oc4c(c(O)cc5c(=O)cc(CCc6ccc(OC)cc6)oc45)[C@H]3[C@@H]2O)cc1 | 10.5 | Non-Toxic |
| COc1ccc(CCc2cc(=O)c3c(o2)[C@H](O)[C@H]2Oc4c(OC)ccc(CCc5cc(=O)c6cc(OC)ccc6o5)c4[C@@H]3[C@H]2O)cc1 | 7 | Non-Toxic |

The remaining compounds from weak to strong by IC50 (RAW264.7 [1]), led by results:

| IC50 (RAW264.7 [1]) [µM] | Compound | Activity (RAW264.7 [2]) |
| --- | --- | --- |
| 12 | COc1ccc2oc(CCc3ccc4c(c3)O[C@H]3[C@H](O)[C@@H]4c4c(oc(CCc5ccccc5)cc4=O)[C@@H]3O)cc(=O)c2c1 | Non-Toxic |
| 9.3 | COc1ccc(CCc2cc(=O)c3c(o2)[C@@H](O)[C@@H]2Oc4ccc5oc(CCc6ccccc6)cc(=O)c5c4[C@H]3[C@@H]2O)cc1 | Non-Toxic |
| 8.6 | O=c1cc(CCc2ccccc2)oc2c1[C@@H]1c3ccc4c(=O)cc(CCc5ccccc5)oc4c3O[C@@H]([C@@H]1O)[C@H]2O | Non-Toxic |
| 8.5 | COc1ccc2oc(CCc3ccc(OC)c4c3[C@@H]3c5c(oc(CCc6ccccc6)cc5=O)[C@@H](O)[C@H](O4)[C@H]3O)cc(=O)c2c1 | Non-Toxic |
| 7.6 | O=c1cc(CCc2ccccc2)oc2c1[C@H]1c3c(ccc4oc(CCc5ccccc5)cc(=O)c34)O[C@H]([C@H]1O)[C@@H]2O | Non-Toxic |
| 4.4 | COc1ccc(CCc2cc(=O)c3c(O)c(O)c(O)c(Cl)c3o2)cc1 | – |

Source: ChEMBL document CHEMBL4138239, “Anti-inflammatory Dimeric 2-(2-Phenylethyl)chromones from the Resinous Wood of Aquilaria sinensis” (J Nat Prod, 2018)
